The results in this text go back to ChEMBL document CHEMBL3421560, “Search for factors affecting antibacterial activity and toxicity of 1,2,4-triazole-ciprofloxacin hybrids” (Eur J Med Chem, 2015).

Each structure is given as a SMILES string. Values after ≈ are worked out from the molar mass of the structure shown.

The subject of one assay is Micrococcus luteus. In words: Antimicrobial activity against Micrococcus luteus ATCC 10240 after 18 hrs by broth microdilution method. Type of assay: functional. The following applies: ATCC 10240, 18 h. In general terms: In broth dilution the organism is exposed to a series of concentrations in liquid medium.
The next assay relates to Escherichia coli. In words: Antimicrobial activity against Escherichia coli ATCC 25922 after 18 hrs by broth microdilution method. Type of assay: functional. The following applies: ATCC 25922, 18 h.
In another assay the test system is Bacillus subtilis. In words: Antimicrobial activity against Bacillus subtilis […] after 18 hrs by broth microdilution method. Type of assay: functional.
Assay [1] deals with Staphylococcus aureus. In words: Ratio of ciprofloxacin MIC to compound MIC for methicillin-susceptible Staphylococcus aureus ATCC 25923. It is filed as functional.
In assay [2] the test system is Staphylococcus aureus. In words: Antimicrobial activity against Staphylococcus aureus Microbank 14001 after 18 hrs by broth microdilution method. Type of assay: functional. The following applies: Microbank 14001, 18 h.
In the next assay the test system is HEK293. In words: Cytotoxicity against HEK293 cells after 72 hrs by MTT assay. Type of assay: cell-based. The conditions noted are these: Homo sapiens, HEK293, 48 h; in the assay text read “48 hrs” for “72 hrs”. The method in brief:
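HEK-293 (ATCC CRL-1573) in MEM with 10% FBS plus penicillin/streptomycin, seeded 3 x 10^5 cells/well, 24 h at 37 °C, 5% CO2. Treated with compounds diluted from 50 mg/mL DMSO stock into medium with 2% FBS for 48 h. Viability by MTT formazan readout; EC50 relative to control cells, mean ± SD of three independent experiments.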
A general note: Tetrazolium dyes change colour on reduction, which living cells bring about.

Assay [3] deals with Staphylococcus aureus. The assay can be described thus: Antimicrobial activity against methicillin-susceptible Staphylococcus aureus ATCC 25923 after 18 hrs by broth microdilution method. Type of assay: functional. The conditions noted are these: ATCC 25923, 18 h.
Assay [4] has as its system Staphylococcus epidermidis. In words: Antimicrobial activity against Staphylococcus epidermidis ATCC 12228 after 18 hrs by broth microdilution method. Type of assay: functional. The conditions noted are these: ATCC 12228, 18 h.
For assay [5], the system named is Staphylococcus aureus. In words: Ratio of MBC for Staphylococcus aureus Microbank 14001 to MIC for Staphylococcus aureus Microbank 14001. It is filed as functional. The method in brief:
(§1)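 MBC taken as lowest concentration giving >99.9% CFU reduction of the initial inoculum; value is MBC divided by MIC for the same strain.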

The subject of another assay is Bacillus cereus. In words: Antimicrobial activity against Bacillus cereus ATCC 10876 after 18 hrs by broth microdilution method. Type of assay: functional. The following applies: ATCC 10876, 18 h.
The test system of another assay is Klebsiella pneumoniae. The assay can be described thus: Antimicrobial activity against Klebsiella pneumoniae ATCC 13883 after 18 hrs by broth microdilution method. Type of assay: functional. The conditions noted are these: ATCC 13883, 18 h.
The test system of assay [6] is Staphylococcus aureus. The assay can be described thus: Antimicrobial activity against methicillin-susceptible Staphylococcus aureus ATCC 6538 after 18 hrs by broth microdilution method. The conditions noted are these: ATCC 6538, 18 h. Type of assay: functional.
For assay [7], the system named is Pseudomonas aeruginosa. The assay can be described thus: Antimicrobial activity against Pseudomonas aeruginosa ATCC 9027 after 18 hrs by broth microdilution method. It is filed as functional. The conditions noted are these: ATCC 9027, 18 h.
Assay [8] concerns Staphylococcus aureus. In words: Ratio of MBC for methicillin-susceptible Staphylococcus aureus ATCC 6538 to MIC for methicillin-susceptible Staphylococcus aureus ATCC 6538. It is filed as functional. The gist of the method: as §1
The test system of a further assay is Proteus mirabilis. In words: Antimicrobial activity against Proteus mirabilis ATCC 12453 after 18 hrs by broth microdilution method. Type of assay: functional. The conditions noted are these: ATCC 12453, 18 h.
For assay [9], the system named is Staphylococcus aureus. The assay can be described thus: Ratio of MBC for methicillin-susceptible Staphylococcus aureus ATCC 25923 to MIC for methicillin-susceptible Staphylococcus aureus ATCC 25923. It is filed as functional. The method in brief: as §1
Assay [10] has as its system Staphylococcus aureus. In words: Ratio of vancomycin MIC to compound MIC for Staphylococcus aureus Microbank 14001. Type of assay: functional.
Assay [11] relates to Pseudomonas aeruginosa. In words: Ratio of ciprofloxacin MIC to compound MIC for Pseudomonas aeruginosa ATCC 9027. It is filed as functional.
The subject of assay [12] is Staphylococcus aureus. The assay can be described thus: Ratio of ciprofloxacin MIC to compound MIC for methicillin-susceptible Staphylococcus aureus ATCC 6538. Type of assay: functional.

Regarding `O=C(O)c1cn(C2CC2)c2cc(N3CCN(Cn4nc(-c5ccc(O)cc5)n(-c5ccc(F)cc5)c4=S)CC3)c(F)cc2c1=O`, the MIC with Micrococcus luteus worked out at 1.55 µM (≈ 0.978 µg/mL); against Escherichia coli, 0.024 µM (≈ 0.0151 µg/mL); with Bacillus subtilis, 0.048 µM (≈ 0.0303 µg/mL); in the assay with Staphylococcus aureus [2] it was 0.19 µM (≈ 0.12 µg/mL); with Staphylococcus aureus [3], 0.19 µM (≈ 0.12 µg/mL); in assay [4] it was 0.095 µM (≈ 0.0599 µg/mL). The MIC in the assay on Bacillus cereus amounted to 0.095 µM (≈ 0.0599 µg/mL); against Klebsiella pneumoniae, 0.19 µM (≈ 0.12 µg/mL); with Staphylococcus aureus [6], 0.19 µM (≈ 0.12 µg/mL); with Pseudomonas aeruginosa [7] it was 0.38 µM (≈ 0.24 µg/mL); with Proteus mirabilis it was 0.048 µM (≈ 0.0303 µg/mL). In addition, the Ratio with Staphylococcus aureus [1] was 16; in the assay with Staphylococcus aureus [5] it was “<=4”; in the assay on Staphylococcus aureus [8] it was “<=4”; in the assay on Staphylococcus aureus [9], “<=4”. Also, the midpoint of the response with HEK293, the EC50, lay at 106 µM.
Turning to `O=C(O)c1cn(C2CC2)c2cc(N3CCN(Cn4nc(-c5ccccc5O)n(Cc5ccc(F)cc5)c4=S)CC3)c(F)cc2c1=O`, the minimum inhibitory concentration (MIC) with Micrococcus luteus was determined as 0.76 µM (≈ 0.49 µg/mL); in the assay on Escherichia coli, 0.011 µM (≈ 0.00709 µg/mL); against Bacillus subtilis it was 0.011 µM (≈ 0.00709 µg/mL); against Staphylococcus aureus [2], 0.046 µM (≈ 0.0297 µg/mL); in the assay with Staphylococcus aureus [3] it was 0.76 µM (≈ 0.49 µg/mL); in [4], 0.046 µM (≈ 0.0297 µg/mL). The MIC against Bacillus cereus is 0.093 µM (≈ 0.06 µg/mL); in the assay on Klebsiella pneumoniae, 0.093 µM (≈ 0.06 µg/mL); against Staphylococcus aureus [6], 0.19 µM (≈ 0.122 µg/mL); with Pseudomonas aeruginosa [7] it was 0.046 µM (≈ 0.0297 µg/mL); against Proteus mirabilis, 0.023 µM (≈ 0.0148 µg/mL). Further, the Ratio result in the assay with Staphylococcus aureus [5] is given as “<=4”; in the assay with Staphylococcus aureus [10], 15; with Staphylococcus aureus [8], “<=4”; with Staphylococcus aureus [9], “<=4”.
Regarding `COc1ccc(Cn2c(-c3ccccc3O)nn(CN3CCN(c4cc5c(cc4F)c(=O)c(C(=O)O)cn5C4CC4)CC3)c2=S)cc1`, the MIC is 1.49 µM (≈ 0.979 µg/mL) against Micrococcus luteus; 0.011 µM (≈ 0.00722 µg/mL) against Escherichia coli; 0.011 µM (≈ 0.00722 µg/mL) with Bacillus subtilis; 0.091 µM (≈ 0.0598 µg/mL) with Staphylococcus aureus [2]; 0.36 µM (≈ 0.236 µg/mL) against Staphylococcus aureus [3]; 0.046 µM (≈ 0.0302 µg/mL) in assay [4]. The MIC against Bacillus cereus came to 0.091 µM (≈ 0.0598 µg/mL); in the assay on Klebsiella pneumoniae, 0.023 µM (≈ 0.0151 µg/mL); against Staphylococcus aureus [6], 0.091 µM (≈ 0.0598 µg/mL); with Pseudomonas aeruginosa [7], 0.023 µM (≈ 0.0151 µg/mL); against Proteus mirabilis it was 0.023 µM (≈ 0.0151 µg/mL). In addition, the EC50 in the assay on HEK293 stood at 78.7 µM. Also, the Ratio is recorded as 31 in the assay with Pseudomonas aeruginosa [11]; “<=4” in the assay with Staphylococcus aureus [5]; 8 in the assay on Staphylococcus aureus [12]; “<=4” in the assay on Staphylococcus aureus [8]; “<=4” with Staphylococcus aureus [9].
Take `COc1ccc(Cn2c(-c3cccc(O)c3)nn(CN3CCN(c4cc5c(cc4F)c(=O)c(C(=O)O)cn5C4CC4)CC3)c2=S)cc1`: the MIC turned out to be 1.49 µM (≈ 0.979 µg/mL) against Micrococcus luteus; 0.011 µM (≈ 0.00722 µg/mL) against Escherichia coli; 0.091 µM (≈ 0.0598 µg/mL) against Bacillus subtilis; 0.046 µM (≈ 0.0302 µg/mL) in the assay with Staphylococcus aureus [2]; 0.18 µM (≈ 0.118 µg/mL) against Staphylococcus aureus [3]; 0.091 µM (≈ 0.0598 µg/mL) in [4]. Besides, the MIC against Bacillus cereus amounted to 0.18 µM (≈ 0.118 µg/mL); in the assay with Klebsiella pneumoniae it was 0.091 µM (≈ 0.0598 µg/mL); in the assay with Staphylococcus aureus [6], 0.091 µM (≈ 0.0598 µg/mL); with Pseudomonas aeruginosa [7], 0.18 µM (≈ 0.118 µg/mL); with Proteus mirabilis, 0.023 µM (≈ 0.0151 µg/mL). The Ratio in the assay with Staphylococcus aureus [1] is on record as 16; in the assay with Staphylococcus aureus [5], “<=4”; with Staphylococcus aureus [12], 8; in the assay with Staphylococcus aureus [10] it was 15; in the assay with Staphylococcus aureus [8], “<=4”; with Staphylococcus aureus [9], “<=4”. The compound further returned an EC50 in the assay on HEK293 of 62.9 µM.
Consider `COc1ccc(-n2c(-c3ccc(O)cc3)nn(CN3CCN(c4cc5c(cc4F)c(=O)c(C(=O)O)cn5C4CC4)CC3)c2=S)cc1`, for which the MIC against Micrococcus luteus was 1.52 µM (≈ 0.977 µg/mL); against Escherichia coli, 0.012 µM (≈ 0.00771 µg/mL); against Bacillus subtilis, 0.023 µM (≈ 0.0148 µg/mL); against Staphylococcus aureus [2], 0.093 µM (≈ 0.0598 µg/mL); with Staphylococcus aureus [3], 0.76 µM (≈ 0.488 µg/mL); in [4], 0.37 µM (≈ 0.238 µg/mL). The minimal inhibitory concentration (MIC) in the assay on Bacillus cereus was found to be 0.19 µM (≈ 0.122 µg/mL); in the assay with Klebsiella pneumoniae, 0.093 µM (≈ 0.0598 µg/mL); with Staphylococcus aureus [6], 0.19 µM (≈ 0.122 µg/mL); in the assay on Pseudomonas aeruginosa [7] it was 0.023 µM (≈ 0.0148 µg/mL); with Proteus mirabilis it was 0.023 µM (≈ 0.0148 µg/mL). In addition, the EC50 in the assay on HEK293 amounted to 105 µM. Also, the Ratio in the assay with Pseudomonas aeruginosa [11] is 31; in the assay with Staphylococcus aureus [5], “<=4”; in the assay on Staphylococcus aureus [8], “<=4”; with Staphylococcus aureus [9], “<=4”.

The MIC is the lowest concentration found to suppress growth. A higher MIC goes with weaker potency. A word on the EC50: it is the midpoint of the concentration-response curve.
